Experimental data as given in PMC4869831 (Nature structural & molecular biology, 2011).

Tests used:
ATR = ATR (Mus musculus, UniProt Q9JKK8); type: cell-based; conditions: increasing doses of caffeine
Method in brief: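 3T3 TopBP1-ER mouse cells (15000/well) were plated the day before on gelatine-coated wells. Graded caffeine doses were added for 15 min at 37 °C, then 4-OHT for 60 min at 37 °C. Cells were paraformaldehyde-fixed and stained for γH2AX by immunofluorescence. Automated 10x imaging gave mean γH2AX per DAPI-masked nucleus from ≥300 cells/well. Values were normalized to no-4-OHT (min) and 4-OHT-only (max) controls. Error bars s.d.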

IGF-IR = conditions: equally potent on both kinases in vitro; cited from earlier work

Chain of ATR (Q9JKK8 whole entry): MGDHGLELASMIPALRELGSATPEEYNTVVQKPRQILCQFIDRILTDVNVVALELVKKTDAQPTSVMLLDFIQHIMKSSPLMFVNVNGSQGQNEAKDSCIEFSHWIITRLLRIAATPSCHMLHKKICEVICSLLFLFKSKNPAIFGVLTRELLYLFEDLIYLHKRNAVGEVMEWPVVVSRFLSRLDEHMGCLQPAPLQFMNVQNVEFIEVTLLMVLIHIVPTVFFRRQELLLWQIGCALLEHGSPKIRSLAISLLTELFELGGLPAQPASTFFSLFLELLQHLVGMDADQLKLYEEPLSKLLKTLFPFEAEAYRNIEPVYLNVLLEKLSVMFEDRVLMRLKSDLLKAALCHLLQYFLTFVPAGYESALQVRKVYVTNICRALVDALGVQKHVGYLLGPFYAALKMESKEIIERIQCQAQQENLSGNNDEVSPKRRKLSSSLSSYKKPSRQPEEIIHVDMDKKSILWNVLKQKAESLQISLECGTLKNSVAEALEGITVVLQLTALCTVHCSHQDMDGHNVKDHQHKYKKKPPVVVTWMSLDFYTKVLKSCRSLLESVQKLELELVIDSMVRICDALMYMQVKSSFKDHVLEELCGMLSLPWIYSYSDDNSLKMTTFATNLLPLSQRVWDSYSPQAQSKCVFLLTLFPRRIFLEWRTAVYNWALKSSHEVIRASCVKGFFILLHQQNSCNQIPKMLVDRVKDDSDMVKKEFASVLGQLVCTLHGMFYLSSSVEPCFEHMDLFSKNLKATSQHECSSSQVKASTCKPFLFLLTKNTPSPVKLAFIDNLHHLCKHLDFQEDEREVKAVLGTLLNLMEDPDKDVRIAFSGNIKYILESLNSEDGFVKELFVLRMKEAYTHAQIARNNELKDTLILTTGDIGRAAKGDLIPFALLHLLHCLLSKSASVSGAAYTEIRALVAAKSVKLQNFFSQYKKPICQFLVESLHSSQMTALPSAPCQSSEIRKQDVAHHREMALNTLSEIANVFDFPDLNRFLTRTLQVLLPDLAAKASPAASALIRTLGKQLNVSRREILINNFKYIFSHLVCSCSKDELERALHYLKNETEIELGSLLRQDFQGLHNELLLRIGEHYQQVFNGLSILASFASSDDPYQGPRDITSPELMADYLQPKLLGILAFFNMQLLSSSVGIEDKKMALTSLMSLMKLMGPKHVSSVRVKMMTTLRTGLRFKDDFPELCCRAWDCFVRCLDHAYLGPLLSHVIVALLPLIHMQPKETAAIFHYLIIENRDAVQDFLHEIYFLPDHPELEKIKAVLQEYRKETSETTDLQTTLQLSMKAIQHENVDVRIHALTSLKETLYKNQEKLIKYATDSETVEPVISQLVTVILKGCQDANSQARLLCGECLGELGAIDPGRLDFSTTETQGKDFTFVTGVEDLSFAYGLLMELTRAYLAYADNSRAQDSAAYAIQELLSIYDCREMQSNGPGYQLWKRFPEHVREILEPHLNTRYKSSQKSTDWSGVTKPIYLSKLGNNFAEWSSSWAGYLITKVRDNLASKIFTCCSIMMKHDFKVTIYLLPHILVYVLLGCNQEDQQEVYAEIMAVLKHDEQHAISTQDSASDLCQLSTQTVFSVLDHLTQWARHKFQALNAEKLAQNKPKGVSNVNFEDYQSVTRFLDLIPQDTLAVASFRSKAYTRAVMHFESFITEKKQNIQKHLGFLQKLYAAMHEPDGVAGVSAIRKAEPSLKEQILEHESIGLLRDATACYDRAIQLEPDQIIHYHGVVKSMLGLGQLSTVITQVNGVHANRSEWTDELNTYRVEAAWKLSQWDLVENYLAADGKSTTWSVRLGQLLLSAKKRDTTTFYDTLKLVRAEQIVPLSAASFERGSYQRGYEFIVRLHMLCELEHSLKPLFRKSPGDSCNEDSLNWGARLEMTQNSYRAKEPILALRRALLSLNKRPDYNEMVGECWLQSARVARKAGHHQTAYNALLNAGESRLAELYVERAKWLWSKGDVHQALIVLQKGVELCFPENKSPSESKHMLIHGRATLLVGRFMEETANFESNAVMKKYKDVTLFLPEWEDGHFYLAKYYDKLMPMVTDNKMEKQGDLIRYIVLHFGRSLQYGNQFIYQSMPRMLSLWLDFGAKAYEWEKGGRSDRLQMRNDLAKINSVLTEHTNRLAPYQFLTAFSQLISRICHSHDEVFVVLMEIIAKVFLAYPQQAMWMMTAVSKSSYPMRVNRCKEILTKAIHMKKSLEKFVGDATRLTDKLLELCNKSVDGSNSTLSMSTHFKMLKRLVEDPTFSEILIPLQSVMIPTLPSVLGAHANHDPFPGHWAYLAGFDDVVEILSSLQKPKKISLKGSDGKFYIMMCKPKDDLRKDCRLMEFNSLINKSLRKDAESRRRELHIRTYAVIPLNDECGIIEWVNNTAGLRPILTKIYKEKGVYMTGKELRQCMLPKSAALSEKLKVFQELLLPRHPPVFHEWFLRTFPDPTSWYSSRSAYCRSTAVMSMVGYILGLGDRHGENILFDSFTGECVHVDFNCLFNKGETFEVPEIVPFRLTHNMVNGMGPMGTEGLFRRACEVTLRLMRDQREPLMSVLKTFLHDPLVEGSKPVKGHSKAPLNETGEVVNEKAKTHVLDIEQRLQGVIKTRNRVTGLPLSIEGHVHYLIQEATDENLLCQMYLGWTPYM

| SMILES | nuclear γH2AX signal induced by 4-OHT (ATR) | selectivity against IGF-IR vs InsR in cellulo (IGF-IR) |
| --- | --- | --- |
| Cn1c(=O)c2c(ncn2C)n(C)c1=O [Caffeine] | stepwise decrease in the γH2AX signal | – |
| Nc1ncnc2c1c(-c1cccc(OCc3ccccc3)c1)cn2[C@H]1C[C@@H](CN2CCC2)C1 [NVP-AEW541] | – | 26 fold |
